{"source": "ChEMBL document CHEMBL1687848", "about": "“In vitro effect of qnrA1, qnrB1, and qnrS1 genes on fluoroquinolone activity against isogenic Escherichia coli isolates with mutations in gyrA and parC” (2011)", "assay_type_in_all_cases": "functional", "key": {"Escherichia coli [1]": {"system": "Escherichia coli", "test": "Antibacterial activity against qnrS gene expressing Escherichia coli ATCC 25922 harboring ParC S80R mutant and pBK-QnrS1 by broth microdilution method"}, "Escherichia coli [2]": {"system": "Escherichia coli", "test": "Antibacterial activity against Escherichia coli ATCC 25922 harboring ParC S80R mutant by broth microdilution method"}, "Escherichia coli [3]": {"system": "Escherichia coli", "test": "Antibacterial activity against qnrS gene expressing Escherichia coli ATCC 25922 harboring GyrA S83L mutant and pBK-QnrS1 by broth microdilution method"}, "Escherichia coli [4]": {"system": "Escherichia coli", "test": "Antibacterial activity against qnrB gene expressing Escherichia coli ATCC 25922 harboring GyrA S83L mutant and pBK-QnrB1 by broth microdilution method"}, "Escherichia coli [5]": {"system": "Escherichia coli", "test": "Antibacterial activity against qnrA gene expressing Escherichia coli ATCC 25922 harboring ParC S80R mutant and pBK-QnrA1 by broth microdilution method"}, "Escherichia coli [6]": {"system": "Escherichia coli", "test": "Antibacterial activity against Escherichia coli ATCC 25922 expressing qnrB gene and pBK-QnrB1 by broth microdilution method"}, "Escherichia coli [7]": {"system": "Escherichia coli", "test": "Antibacterial activity against Escherichia coli ATCC 25922 by broth microdilution method"}, "Escherichia coli [8]": {"system": "Escherichia coli", "test": "Antibacterial activity against Escherichia coli ATCC 25922 harboring GyrA S83L mutant and ParC S80R mutant by broth microdilution method"}, "Escherichia coli [9]": {"system": "Escherichia coli", "test": "Antibacterial activity against qnrA gene expressing Escherichia coli ATCC 25922 harboring ParC S80R mutant, ParC S80R mutant and pBK-QnrA1 by broth microdilution method"}, "Escherichia coli [10]": {"system": "Escherichia coli", "test": "Antibacterial activity against qnrB gene expressing Escherichia coli ATCC 25922 harboring ParC S80R mutant, ParC S80R mutant and pBK-QnrB1 by broth microdilution method"}, "Escherichia coli [11]": {"system": "Escherichia coli", "test": "Antibacterial activity against qnrS gene expressing Escherichia coli ATCC 25922 harboring ParC S80R mutant, ParC S80R mutant and pBK-QnrS1 by broth microdilution method"}, "Escherichia coli [12]": {"system": "Escherichia coli", "test": "Antibacterial activity against Escherichia coli ATCC 25922 assessed as mutant prevention concentration"}, "Escherichia coli [13]": {"system": "Escherichia coli", "test": "Antibacterial activity against Escherichia coli ATCC 25922 expressing qnrB gene and pBK-QnrB1 assessed as mutant prevention concentration"}, "Escherichia coli [14]": {"system": "Escherichia coli", "test": "Antibacterial activity against Escherichia coli ATCC 25922 expressing qnrS gene and pBK-QnrS1 assessed as mutant prevention concentration"}, "Escherichia coli [15]": {"system": "Escherichia coli", "test": "Antibacterial activity against qnrA gene expressing Escherichia coli ATCC 25922 harboring GyrA S83L mutant and pBK-QnrA1 assessed as mutant prevention concentration"}, "Escherichia coli [16]": {"system": "Escherichia coli", "test": "Antibacterial activity against qnrB gene expressing Escherichia coli ATCC 25922 harboring GyrA S83L mutant and pBK-QnrB1 assessed as mutant prevention concentration"}, "Escherichia coli [17]": {"system": "Escherichia coli", "test": "Antibacterial activity against qnrS gene expressing Escherichia coli ATCC 25922 harboring GyrA S83L mutant and pBK-QnrS1 assessed as mutant prevention concentration"}, "Escherichia coli [18]": {"system": "Escherichia coli", "test": "Ratio of mutant prevention concentration to MIC for Escherichia coli ATCC 25922", "method_in_brief": "(§1)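 MIC: broth microdilution per CLSI, in duplicate. The ratio is MPC over MIC. Strains are E. coli ATCC 25922 or its GyrA Ser83Leu gene-replacement mutant, with qnr genes on pBK-CMV introduced by electroporation.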"}, "Escherichia coli [19]": {"system": "Escherichia coli", "test": "Ratio of mutant prevention concentration to MIC for Escherichia coli ATCC 25922 expressing qnrB gene and pBK-QnrB1", "method_in_brief": "as §1"}, "Escherichia coli [20]": {"system": "Escherichia coli", "test": "Ratio of mutant prevention concentration to MIC for Escherichia coli ATCC 25922 harboring GyrA S83L mutant", "method_in_brief": "as §1"}, "Escherichia coli [21]": {"system": "Escherichia coli", "test": "Ratio of mutant prevention concentration to MIC for qnrA gene expressing Escherichia coli ATCC 25922 harboring GyrA S83L mutant and pBK-QnrA1", "method_in_brief": "as §1"}, "Escherichia coli [22]": {"system": "Escherichia coli", "test": "Ratio of mutant prevention concentration to MIC for qnrB gene expressing Escherichia coli ATCC 25922 harboring GyrA S83L mutant and pBK-QnrB1", "method_in_brief": "as §1"}, "Escherichia coli [23]": {"system": "Escherichia coli", "test": "Ratio of mutant prevention concentration to MIC for qnrS gene expressing Escherichia coli ATCC 25922 harboring GyrA S83L mutant and pBK-QnrS1", "method_in_brief": "as §1"}, "Escherichia coli [24]": {"system": "Escherichia coli", "test": "Antibacterial activity against Escherichia coli ATCC 25922 assessed as earliest time required to resistant colonies visible one step below mutant prevention concentration"}, "Escherichia coli [25]": {"system": "Escherichia coli", "test": "Antibacterial activity against Escherichia coli ATCC 25922 expressing qnrA gene and pBK-QnrA1 assessed as earliest time required to resistant colonies visible one step below mutant prevention concentration"}, "Escherichia coli [26]": {"system": "Escherichia coli", "test": "Antibacterial activity against Escherichia coli ATCC 25922 expressing qnrS gene and pBK-QnrS1 assessed as earliest time required to resistant colonies visible one step below mutant prevention concentration"}, "Escherichia coli [27]": {"system": "Escherichia coli", "test": "Antibacterial activity against qnrB gene expressing Escherichia coli ATCC 25922 harboring GyrA S83L mutant and pBK-QnrB1 assessed as earliest time required to resistant colonies visible one step below mutant prevention concentration"}, "Escherichia coli [28]": {"system": "Escherichia coli", "test": "Antibacterial activity against qnrS gene expressing Escherichia coli ATCC 25922 harboring GyrA S83L mutant and pBK-QnrS1 assessed as earliest time required to resistant colonies visible one step below mutant prevention concentration"}, "Escherichia coli [29]": {"system": "Escherichia coli", "test": "Antibacterial activity against Escherichia coli ATCC 25922 assessed as resistant colonies recovered one step below mutant prevention concentration", "method_in_brief": "(§2)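 Resistant colonies recovered from Mueller-Hinton plates one concentration step below the MPC for each fluoroquinolone were retested for MIC. Mutants taken from plated concentrations closest to the MPC had the QRDRs of gyrA and parC analysed.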"}, "Escherichia coli [30]": {"system": "Escherichia coli", "test": "Antibacterial activity against Escherichia coli ATCC 25922 expressing qnrA gene and pBK-QnrA1 assessed as resistant colonies recovered one step below mutant prevention concentration", "method_in_brief": "as §2"}, "Escherichia coli [31]": {"system": "Escherichia coli", "test": "Antibacterial activity against Escherichia coli ATCC 25922 expressing qnrB gene and pBK-QnrB1 assessed as resistant colonies recovered one step below mutant prevention concentration", "method_in_brief": "as §2"}, "Escherichia coli [32]": {"system": "Escherichia coli", "test": "Antibacterial activity against Escherichia coli ATCC 25922 expressing qnrS gene and pBK-QnrS1 assessed as resistant colonies recovered one step below mutant prevention concentration", "method_in_brief": "as §2"}, "Escherichia coli [33]": {"system": "Escherichia coli", "test": "Antibacterial activity against Escherichia coli ATCC 25922 harboring GyrA S83L mutant assessed as resistant colonies recovered one step below mutant prevention concentration", "method_in_brief": "as §2"}, "Escherichia coli [34]": {"system": "Escherichia coli", "test": "Antibacterial activity against qnrA gene expressing Escherichia coli ATCC 25922 harboring GyrA S83L mutant and pBK-QnrA1 assessed as resistant colonies recovered one step below mutant prevention concentration", "method_in_brief": "as §2"}, "Escherichia coli [35]": {"system": "Escherichia coli", "test": "Antibacterial activity against qnrB gene expressing Escherichia coli ATCC 25922 harboring GyrA S83L mutant and pBK-QnrB1 assessed as resistant colonies recovered one step below mutant prevention concentration", "method_in_brief": "as §2"}, "Escherichia coli [36]": {"system": "Escherichia coli", "test": "Antibacterial activity against qnrS gene expressing Escherichia coli ATCC 25922 harboring GyrA S83L mutant and pBK-QnrS1 assessed as resistant colonies recovered one step below mutant prevention concentration", "method_in_brief": "as §2"}}}
{"smiles": "CCn1cc(C(=O)O)c(=O)c2cc(F)c(N3CCNCC3)cc21", "note": "[NORFLOXACIN]", "values": [{"measurement": "MBC", "setting": "Escherichia coli [1]", "value": 0.5, "unit": "µg/mL"}, {"measurement": "MIC", "setting": "Escherichia coli [1]", "value": 0.5, "unit": "µg/mL"}, {"measurement": "MBC", "setting": "Escherichia coli [2]", "value": 0.03, "unit": "µg/mL"}, {"measurement": "MIC", "setting": "Escherichia coli [2]", "value": 0.03, "unit": "µg/mL"}, {"measurement": "MBC", "setting": "Escherichia coli [3]", "value": 4, "unit": "µg/mL"}, {"measurement": "MIC", "setting": "Escherichia coli [3]", "value": 2, "unit": "µg/mL"}, {"measurement": "MBC", "setting": "Escherichia coli [4]", "value": 1, "unit": "µg/mL"}, {"measurement": "MIC", "setting": "Escherichia coli [4]", "value": 1, "unit": "µg/mL"}, {"measurement": "MBC", "setting": "Escherichia coli [5]", "value": 2, "unit": "µg/mL"}, {"measurement": "MIC", "setting": "Escherichia coli [5]", "value": 0.5, "unit": "µg/mL"}, {"measurement": "MBC", "setting": "Escherichia coli [6]", "value": 0.5, "unit": "µg/mL"}, {"measurement": "MIC", "setting": "Escherichia coli [6]", "value": 0.25, "unit": "µg/mL"}, {"measurement": "MBC", "setting": "Escherichia coli [7]", "value": 0.03, "unit": "µg/mL"}, {"measurement": "MIC", "setting": "Escherichia coli [7]", "value": 0.015, "unit": "µg/mL"}, {"measurement": "MBC", "setting": "Escherichia coli [8]", "value": 2, "unit": "µg/mL"}, {"measurement": "MIC", "setting": "Escherichia coli [8]", "value": 2, "unit": "µg/mL"}, {"measurement": "MBC", "setting": "Escherichia coli [9]", "value": 64, "unit": "µg/mL"}, {"measurement": "MIC", "setting": "Escherichia coli [9]", "value": 8, "unit": "µg/mL"}, {"measurement": "MBC", "setting": "Escherichia coli [10]", "value": 4, "unit": "µg/mL"}, {"measurement": "MIC", "setting": "Escherichia coli [10]", "value": 4, "unit": "µg/mL"}, {"measurement": "MBC", "setting": "Escherichia coli [11]", "value": 16, "unit": "µg/mL"}, {"measurement": "MIC", "setting": "Escherichia coli [11]", "value": 8, "unit": "µg/mL"}, {"measurement": "Activity", "setting": "Escherichia coli [12]", "value": 4, "unit": "µg/mL"}, {"measurement": "Activity", "setting": "Escherichia coli [13]", "value": 8, "unit": "µg/mL"}, {"measurement": "Activity", "setting": "Escherichia coli [14]", "value": 8, "unit": "µg/mL"}, {"measurement": "Activity", "setting": "Escherichia coli [15]", "value": 16, "unit": "µg/mL"}, {"measurement": "Activity", "setting": "Escherichia coli [16]", "value": 16, "unit": "µg/mL"}, {"measurement": "Activity", "setting": "Escherichia coli [17]", "value": 32, "unit": "µg/mL"}, {"measurement": "Ratio", "setting": "Escherichia coli [18]", "value": 266.7}, {"measurement": "Ratio", "setting": "Escherichia coli [19]", "value": 32}, {"measurement": "Ratio", "setting": "Escherichia coli [20]", "value": 32}, {"measurement": "Ratio", "setting": "Escherichia coli [21]", "value": 16}, {"measurement": "Ratio", "setting": "Escherichia coli [22]", "value": 16}, {"measurement": "Ratio", "setting": "Escherichia coli [23]", "value": 16}, {"measurement": "Time", "setting": "Escherichia coli [24]", "value": 48, "unit": "h"}, {"measurement": "Time", "setting": "Escherichia coli [25]", "value": 24, "unit": "h"}, {"measurement": "Time", "setting": "Escherichia coli [26]", "value": 24, "unit": "h"}, {"measurement": "Time", "setting": "Escherichia coli [27]", "value": 24, "unit": "h"}, {"measurement": "Time", "setting": "Escherichia coli [28]", "value": 24, "unit": "h"}, {"measurement": "MIC", "setting": "Escherichia coli [29]", "value": 0.25, "unit": "µg/mL"}, {"measurement": "MIC", "setting": "Escherichia coli [30]", "value": 1, "unit": "µg/mL"}, {"measurement": "MIC", "setting": "Escherichia coli [31]", "value": 0.5, "unit": "µg/mL"}, {"measurement": "MIC", "setting": "Escherichia coli [32]", "value": 1, "unit": "µg/mL"}, {"measurement": "MIC", "setting": "Escherichia coli [33]", "value": 2, "unit": "µg/mL"}, {"measurement": "MIC", "setting": "Escherichia coli [34]", "value": 8, "unit": "µg/mL"}, {"measurement": "MIC", "setting": "Escherichia coli [35]", "value": 2, "unit": "µg/mL"}, {"measurement": "MIC", "setting": "Escherichia coli [36]", "value": 2, "unit": "µg/mL"}]}
